One data set has as its system HepG2 cells. The class given is cell-based, human. To be noted: 2 hours, DOX equivalent 30 μg/mL. Summed up:
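HepG2 cells in DMEM/10% FBS, 37°C, […], exposed 2 h at 37°C to free or liposomal drug at 30 μg/mL DOX equivalent. Confocal: 7 × 10^4 cells/well on cover glass, 50% confluence, PBS-washed, paraformaldehyde-fixed, Triton-permeabilised, DAPI-stained, ex/em 488/560 nm. Flow: 80% confluence, ex 488/em 575 nm, drug-free cells as reference, n = 3. Competition: 100 mM Gal stock added before liposomes.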

Data set [1] can be described thus: Pharmacokinetic studies in rats. To be noted: at 4 hours postinjection, DOX equivalent dose 10 mg/kg. The class given is in vivo, Sprague Dawley rats. The procedure, abridged:
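Sprague Dawley rats, 5 per group, given 10 mg/kg DOX equivalent. Jugular blood drawn 10 min to 8 h, plasma spun off immediately. Salicylic acid internal standard added, then perchloric acid precipitation. Supernatant run on C18 HPLC in NH4H2PO4 (0.01 mol/L)-acetonitrile-acetic acid (76:24:0.4) at 1.0 mL/min, 233 nm, 40°C. Two-compartment pharmacokinetic modelling.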

Data set [2] can be described thus: In vivo biodistribution study. The note with it: mice, intravenous, DOX equivalent 5 mg/kg; heart, spleen, lung, kidney. Also noted: species or system Kunming mice.

Molecules are shown by their SMILES.

The values that follow come from paper PMC3746791 (International Journal of Nanomedicine, 2013).

Regarding `COc1cccc2c1C(=O)c1c(O)c3c(c(O)c1C2=O)C[C@@](O)(C(=O)CO)C[C@@H]3O[C@H]1C[C@H](N)[C@H](O)[C@H](C)O1` [Free DOX, doxorubicin], the “Cellular uptake of DOX (fluorescence)” value with HepG2 cells is “most intense intracellular fluorescence”. For the same molecule, the “Plasma concentration of DOX” value in data set [1] is 180 ng/mL. In addition, the “DOX fluorescence in other organs” value in data set [2] is “fluorescence was also observed in the heart, spleen, and kidney”.
